The target of series [1] is T1, Potassium voltage-gated channel subfamily A member 5 (Homo sapiens, UniProt P22460). As to the kind of experiment: Inhibition of human voltage-gated potassium channel subunit Kv1.5 expressed in Xenopus oocytes. Format: cell-based, Oocyte. A digest of the protocol:
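Compounds came from a 10 mM DMSO stock diluted into ND96. Read-out was percent inhibition of the compound-free control current. For IC50, 3–4 concentrations were each tested at least twice and fitted with a variable-slope Hill equation.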

For a further series, the target named is hERG (KCNH2) (Homo sapiens, UniProt Q12809). As to the kind of experiment: Inhibition of human Potassium channel HERG expressed in Xenopus oocytes at 10 uM. The class given is cell-based, Oocyte. To be noted: Xenopus oocytes expressing human hERG. On the technique in general: Block of hERG is tested as a sign of cardiac risk.
The target in series [2] is Potassium voltage-gated channel subfamily A member 3 (Homo sapiens, UniProt P22001). As to the kind of experiment: Inhibition of human voltage-gated potassium channel subunit Kv1.3 expressed in Xenopus oocytes. The class given is cell-based, Oocyte. In a few lines: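 Kv1.3 was expressed in Xenopus oocytes and recorded by two-microelectrode voltage clamp, handled like the Kv1.5 assay. Compounds were diluted from a 10 mM DMSO stock into ND96 superfusate. Percent inhibition of the control current at 3–4 concentrations was fitted with a variable-slope dose–response equation to give IC50.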

The target in series [3] is T1, Potassium voltage-gated channel subfamily A member 5. As to the kind of experiment: Inhibition of human voltage-gated potassium channel subunit Kv1.5 expressed in Xenopus oocytes at 10 uM. Format: cell-based. To be noted: Oocyte. In a few lines:
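Human Kv1.5 cRNA (0.2–0.5 ng) was injected into Xenopus oocytes kept at 18 °C. […] Compounds came from a 10 mM DMSO stock diluted into ND96. Read-out was percent inhibition of the compound-free control current. For IC50, 3–4 concentrations were each tested at least twice and fitted with a variable-slope Hill equation.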

Structures are written as SMILES. pIC50: −log10 of the molar value. Several values for one entry are separate records, joined by “and”; a condition that tells them apart may be missing. Identical values can stand only once.

The term pIC50 denotes the IC50 on a negative log10 scale, so that one unit is a factor of ten. As usually defined, the inhibition is the share of the control response that was lost under treatment. Read a high inhibition as a strong effect.

T1 sequence (P22460 whole entry): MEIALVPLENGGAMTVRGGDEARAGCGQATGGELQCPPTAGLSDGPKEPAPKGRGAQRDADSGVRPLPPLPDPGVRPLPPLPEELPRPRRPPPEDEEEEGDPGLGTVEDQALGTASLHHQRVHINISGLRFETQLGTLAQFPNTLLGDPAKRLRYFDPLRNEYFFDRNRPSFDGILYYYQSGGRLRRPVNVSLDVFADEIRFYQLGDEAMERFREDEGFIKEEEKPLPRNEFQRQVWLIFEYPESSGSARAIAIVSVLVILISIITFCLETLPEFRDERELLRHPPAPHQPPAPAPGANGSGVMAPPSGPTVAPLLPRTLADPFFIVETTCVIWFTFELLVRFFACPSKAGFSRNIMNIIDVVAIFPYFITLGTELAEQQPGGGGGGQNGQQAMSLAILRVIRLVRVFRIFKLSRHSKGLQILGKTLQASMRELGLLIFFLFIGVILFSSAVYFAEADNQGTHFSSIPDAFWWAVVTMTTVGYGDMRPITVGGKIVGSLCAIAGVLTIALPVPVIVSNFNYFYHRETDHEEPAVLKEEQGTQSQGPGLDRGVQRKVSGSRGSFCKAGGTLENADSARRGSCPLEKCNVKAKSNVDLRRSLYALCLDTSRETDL
Sequence of hERG (KCNH2) (Q12809 whole entry): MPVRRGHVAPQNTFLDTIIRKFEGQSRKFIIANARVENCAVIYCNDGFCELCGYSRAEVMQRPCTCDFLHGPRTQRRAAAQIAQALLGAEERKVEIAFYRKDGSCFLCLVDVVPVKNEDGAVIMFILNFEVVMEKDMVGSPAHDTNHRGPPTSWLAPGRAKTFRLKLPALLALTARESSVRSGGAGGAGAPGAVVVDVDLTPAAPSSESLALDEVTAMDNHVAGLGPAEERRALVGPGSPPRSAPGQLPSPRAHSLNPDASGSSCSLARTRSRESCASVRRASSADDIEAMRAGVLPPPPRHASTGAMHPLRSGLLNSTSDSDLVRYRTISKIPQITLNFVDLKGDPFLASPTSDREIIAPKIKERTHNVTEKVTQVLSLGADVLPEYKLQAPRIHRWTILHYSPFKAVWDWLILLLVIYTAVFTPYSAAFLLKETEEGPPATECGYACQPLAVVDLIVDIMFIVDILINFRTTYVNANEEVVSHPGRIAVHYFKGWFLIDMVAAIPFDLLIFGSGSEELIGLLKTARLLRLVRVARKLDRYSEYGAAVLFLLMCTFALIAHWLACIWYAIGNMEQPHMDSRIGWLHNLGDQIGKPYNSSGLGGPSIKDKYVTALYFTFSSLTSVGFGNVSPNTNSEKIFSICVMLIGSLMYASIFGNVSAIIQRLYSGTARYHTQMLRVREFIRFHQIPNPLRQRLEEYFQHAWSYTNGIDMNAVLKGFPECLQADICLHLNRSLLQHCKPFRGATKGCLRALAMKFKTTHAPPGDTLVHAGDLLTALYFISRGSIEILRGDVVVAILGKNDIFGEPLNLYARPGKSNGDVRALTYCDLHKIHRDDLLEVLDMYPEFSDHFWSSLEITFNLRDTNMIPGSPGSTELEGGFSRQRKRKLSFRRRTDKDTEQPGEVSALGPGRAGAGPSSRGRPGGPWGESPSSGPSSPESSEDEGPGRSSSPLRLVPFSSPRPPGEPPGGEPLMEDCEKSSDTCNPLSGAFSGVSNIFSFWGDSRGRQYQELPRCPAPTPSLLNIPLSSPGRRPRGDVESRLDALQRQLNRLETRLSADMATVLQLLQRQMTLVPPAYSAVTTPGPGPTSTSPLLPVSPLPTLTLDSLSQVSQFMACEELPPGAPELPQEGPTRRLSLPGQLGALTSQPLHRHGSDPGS
Sequence of Potassium voltage-gated channel subfamily A member 3 (P22001 whole entry): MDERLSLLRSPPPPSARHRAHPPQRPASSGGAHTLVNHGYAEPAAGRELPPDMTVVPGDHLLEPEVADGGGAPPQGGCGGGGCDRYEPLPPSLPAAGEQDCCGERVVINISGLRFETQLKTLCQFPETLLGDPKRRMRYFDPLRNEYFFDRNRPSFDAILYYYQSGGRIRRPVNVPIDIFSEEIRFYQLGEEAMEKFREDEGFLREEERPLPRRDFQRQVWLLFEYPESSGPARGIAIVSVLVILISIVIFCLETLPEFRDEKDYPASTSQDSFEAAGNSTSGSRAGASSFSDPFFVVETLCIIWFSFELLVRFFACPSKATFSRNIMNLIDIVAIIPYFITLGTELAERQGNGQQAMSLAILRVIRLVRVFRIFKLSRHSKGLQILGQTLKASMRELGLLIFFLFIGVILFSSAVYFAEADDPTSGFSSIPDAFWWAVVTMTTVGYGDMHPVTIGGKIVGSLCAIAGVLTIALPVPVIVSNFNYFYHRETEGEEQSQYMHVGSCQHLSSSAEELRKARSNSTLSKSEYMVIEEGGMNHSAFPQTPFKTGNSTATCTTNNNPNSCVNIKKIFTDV

In the case of `O=C(NCc1ccccc1-c1ccccc1C(=O)NCc1ccc(F)cc1F)OCc1ccccc1`, in series [1], the pIC50 is 5.92.
Compound `C[C@H](OC(=O)NCc1ccccc1-c1ccccc1C(=O)NCCc1ccccn1)c1ccccc1` registered an inhibition at 10 µM against hERG (KCNH2) of 11%. This compound also showed a pIC50 in series [2] of 6.30.
For the compound `CC(C)CCOC(=O)c1ccccc1-c1ccccc1CNC(=O)OCc1ccccc1`, the inhibition in series [3] is 8%.
Turning to `CC(C)CCNC(=O)c1ccccc1-c1ccccc1CNCCc1ccccc1`, in series [1], the negative logarithm of the IC50 (pIC50) is 5.40.
Still for that read-out and setting: as for `Cc1cccc(CNC(=O)OCc2ccccc2)c1-c1c(C)cccc1C(=O)NCCc1ccccn1`, the figure is 5.77; as for `C[C@@H](CC(=O)NCc1ccccc1-c1ccccc1C(=O)NCCc1ccccn1)c1ccccc1`, 6.00.
Still for that read-out and setting: as for `CC(C)CCNC(=O)c1ccccc1-c1ccncc1CNC(=O)OCc1ccccc1`, the figure is 5.15; as for `Cc1cccc(CNC(=O)OCc2ccccc2)c1-c1c(C)cccc1C(=O)NCCC(C)C`, 6.00 and 5.89; as for `CC(C)CCNC(=O)c1ccncc1-c1ccccc1CNC(=O)OCc1ccccc1`, 4.92.
In the case of `O=C(NCc1ccccc1-c1ccccc1C(=O)NCCc1ccccn1)OCc1ccccc1`, on hERG (KCNH2), 10 µM produced 7% inhibition. Also, the pIC50 in series [2] was 5.64.
As to `COc1ccc(S(=O)(=O)NC(=O)NCc2ccccc2-c2ccccc2C(=O)NCc2ccc(F)cc2F)cc1`, the inhibition in series [3] was 7%.
Regarding `CN(C)CC(C)(C)CNC(=O)c1ccccc1-c1ccccc1CNC(=O)OCc1ccccc1`, in series [1], the pIC50 is 5.66.
Still for that read-out and setting: as for `O=C(NC1CCCCC1)c1cccc2cccc(NS(=O)(=O)c3ccc(Cl)cc3)c12`, the figure is 5.02; as for `CC(C)CCNC(=O)c1cccnc1-c1ccccc1CNC(=O)OCc1ccccc1`, 5.11.

The record behind these values is ChEMBL document CHEMBL1145963, “Identification, synthesis, and activity of novel blockers of the voltage-gated potassium channel Kv1.5” (J Med Chem, 2003).
